Only some compounds are listed: those with a hit (about 1.8% of all), similar ones and a draw of the others.
TNAP inh noacc: human TNAP enzyme inhibitors, primary screen, biochemical, luminescent, no phosphate acceptor, uHTS. hit rate 0.26% among 200,000. Alkaline phosphatase, tissue-nonspecific isozyme (Homo sapiens), P05186. purified TNAP, CDP-star luminescence, 30 min. inhibition, % at 20 µM;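 active = tissue-nonspecific alkaline phosphatase inhibition above about 50% at 20 µM in the single-dose screen, limit read from the data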;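 note: 0% = DMSO negative control and 100% = EDTA positive control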
TNAP inh hiacc: human TNAP enzyme inhibitors, primary screen, biochemical, luminescent, high phosphate acceptor level, uHTS; inhibition, % at 20 µM; Alkaline phosphatase, tissue-nonspecific isozyme (Homo sapiens), P05186; purified TNAP, CDP-star luminescence, 1 M DEA; hit rate 0.03% among 200,000;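 active = over 50% inhibition of tissue-nonspecific alkaline phosphatase at 20 µM in the single-dose screen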;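 note: plate controls were DMSO wells for no effect and EDTA-quenched wells as full inhibition for full effect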
NCF1 inh: p47phox/p22phox peptide binding inhibitors, primary screen, biochemical, uHTS, NADPH oxidase regulatory subunit; Neutrophil cytosol factor 1 (Homo sapiens), P14598; hit rate 0.53% among 220,000; inhibition, % at 24.7 µM; AID 1274, 2008; fluorescence polarization, 2 h;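 active = inhibition above about 30%, limit read from the data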;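 note: 0% = p47phox with labelled peptide and 100% = labelled peptide alone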
Target sequence (P14598 whole entry, looked up): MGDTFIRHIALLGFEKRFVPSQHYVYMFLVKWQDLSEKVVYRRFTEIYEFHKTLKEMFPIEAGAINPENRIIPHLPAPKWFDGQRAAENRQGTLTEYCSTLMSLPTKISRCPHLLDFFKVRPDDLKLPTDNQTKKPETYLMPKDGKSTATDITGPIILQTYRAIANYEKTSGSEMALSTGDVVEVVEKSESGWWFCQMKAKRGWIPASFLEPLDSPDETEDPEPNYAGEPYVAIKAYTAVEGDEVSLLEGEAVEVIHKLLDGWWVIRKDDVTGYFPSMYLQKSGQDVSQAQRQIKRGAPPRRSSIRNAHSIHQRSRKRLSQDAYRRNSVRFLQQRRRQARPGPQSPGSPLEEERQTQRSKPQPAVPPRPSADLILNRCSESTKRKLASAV
TNAP act hi DEA: TNAP activators at high phosphate acceptor level, primary screen, biochemical, luminescence, uHTS; Alkaline phosphatase, tissue-nonspecific isozyme (Homo sapiens), P05186; purified TNAP, CDP-star luminescence, 1 M DEA, 30 min; stronger effect = higher value; 0 = EDTA background, 1 = DMSO-only activity; activation factor at 20 µM; 200,000 tested, under 10 active; AID 1136, 2008;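 active = activation factor at least 2 at 20 µM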
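Test system – human TNAP · Doses – 20 µM single point · Incubation – 30 min, room temperature · Signal – luminescent substrate turnover signal · Read-out basis – activation factor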
Autophagy mod: autophagy modulators in MEF cells, primary screen, imaging, high-content, MEF GFP-LC3. MEF GFP-LC3 puncta imaging; test concentration mostly 10 µM. calls only at 10 µM (by protocol). hit rate 0.98% among 190,000. AID 463193, 2010;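 active = percentage of spot-positive cells more than 3 SD above its plate mean, without a fluorescence outlier flag or 80% toxicity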;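 note: spot-positive cell cutoff set from DMSO-treated cells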
Ins promoter up: insulin promoter activators in MIN6 cells, imaging, high-content screening, mouse beta cells; MIN6 insulin promoter-GFP reporter; stronger effect = higher value; z-score at 5 µM; hit rate 0.3% among 190,000;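 active = z-score above 3 at 5 µM with at least 500 cells counted in the well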
Starred values were filed as active, the others as inactive; i = inactive; ? = inconclusive; / = not tested or not shown; + = active, no number.

SMILES	TNAP inh noacc	TNAP inh hiacc	NCF1 inh	TNAP act hi DEA	Autophagy mod	Ins promoter up
CCOc1cc(N2CCOCC2)c(OCC)cc1NC(C)C(=O)N1CCN(CC)CC1 (stereo unspecified)	-16.8	2.5	66.7*	1	i	0.18
CC(=O)c1ccc(NC(=O)C2CC(c3ccc(F)cc3)=NO2)cc1 (stereo unspecified)	-11.4	-3.8	6.2	1	i	-0.67
Cn1c(-n2c(CCCN3C(=O)c4ccccc4C3=O)nc3ccccc3c2=O)nc2ccccc21	-5.2	-1.6	-11.1	1	i	0.76
CC1CCN(Cc2c(O)ccc3c(=O)c(-c4nc5ccccc5s4)c(N)oc23)CC1	-34.8	2.8	-33.8	1	+	-0.42
Oc1c(/C=C/C=C/C=Nc2ccccc2)sc(=S)n1Cc1ccccc1	/	/	-28.2	/	/	3.27*
CCOc1ccc(NC(=O)c2cn(CC(C)C)c(=O)c3c2c2ccccc2n3C)cc1	-13.8	-2.7	13.3	1	+	0.39
C(#Cc1ccccc1)C[N+]1(CC#Cc2ccccc2)CCCC1	-10.6	-4.8	-5.3	1	i	0.97
COc1cccc(CC2(CO)CCCN(Cc3c(C)cc(C)cc3-n3cccn3)C2)c1 (stereo unspecified)	-6.4	-2.5	-26.6	1	i	-1.18
Nc1c(C(=O)NCc2ccccc2)c2nc3ccccc3nc2n1CCCN1CCOCC1	-12.2	0.0	-47.7	1	+	-1.56
CCCCCCNC(=O)N[C@@H](C(=O)NCCC[C@H]1CN2C(=NC[C@@H]2Cc2ccccc2)N1CCc1cccc(OC)c1)C(C)C	/	/	66.1*	/	/	-1.23
CN1CCN(c2ccc(S(=O)(=O)N3CCCCC3)cc2NC(=O)Cc2ccc(Cl)cc2)CC1	-5.6	4.0	-3.9	1	i	0.22
COc1ccc(-c2nnn(CC(=O)NCCc3ccc(OC)c(OC)c3)n2)cc1	-18.0	-0.7	-2.3	1	i	-0.3
CCCCn1c(SCC(=O)Nc2cc(C(F)(F)F)ccc2Cl)nnc1C(CC)N(C)C (stereo unspecified)	-2.2	1.5	-6.5	1	+	-0.42
O=C(O)COc1ccccc1/C=N/NC(=O)CSc1nc2ccccc2n1Cc1ccccc1Cl	/	/	-17.4	/	/	0.79
CC(Sc1ncc(C(F)(F)F)cc1Cl)C(=O)NCC1CCCO1 (stereo unspecified)	-5.9	-5.7	-5.5	1.1	i	-0.41
O=C(N/N=C/C=C/c1ccccc1)NC1CCCCC1	-10.2	-3.0	7.9	1	+	-0.61
CC(=O)c1c(C)[nH]c(C(=O)CN2C(=O)NC(C)(c3ccc(C)cc3)C2=O)c1C (stereo unspecified)	-5.8	-3.4	3.7	1	+	-0.83
COCCNC(=O)COc1ccc(C)cc1C(=O)c1cc(C#N)c(=O)n(C2CC2)c1	-6.0	0.5	9.3	1	i	-0.22
O=C1S/C(=C/c2ccccc2)C(=O)N1CC(O)Cn1c2ccccc2c2ccccc21 (stereo unspecified)	-3.6	-4.1	-4.1	1	i	0.16
CC(=O)c1sc(NC(=O)c2cc(=O)c3ccccc3o2)nc1C	-11.4	4.0	10.5	1	+	-1.1
Cc1nn(C)c(C(=O)Nc2ccn(Cc3c(F)c(F)cc(F)c3F)n2)c1[N+](=O)[O-]	-4.6	1.3	149.8*	1	i	0.48
CCCn1c(=NC(=O)c2c(-c3c(F)cccc3Cl)noc2C)c(C(=O)OCC)cc2c(=O)n3ccccc3nc21	3.5	3.9	-12.3	1	+	0.51
COc1cc(CCC(O)CC(=O)CCc2ccccc2)ccc1O (stereo unspecified)	-0.4	-1.6	-6.4	1	i	0.36
CC(C)NC(=O)/C(C#N)=C/c1ccc(N(C)C)o1	/	/	-4.7	/	/	/
CCOc1ccc(-c2cc(C(=O)OC)[nH]n2)cc1	85.3*	-6.2	-15.9	1.1	i	-0.13
SMILES	TNAP inh noacc	TNAP inh hiacc	NCF1 inh	TNAP act hi DEA	Autophagy mod	Ins promoter up
CCCc1nc2oc(C(=O)c3ccccc3)c(N)c2c2c1COC(C)(C)C2	-8.9	-2.7	-7.0	1	i	?
CON(C)c1nc(OCC#N)nc(N(C)C)n1	7.6	0.6	-13.9	1	i	0.16
Fc1ccc(CNn2cnnc2SCc2ccc(F)cc2)cc1	-6.0	0.2	-15.4	1	i	/
Cc1ccc(NC(=O)CN(C)CC(=O)Nc2ccccc2Oc2ccccc2)cc1	-10.3	-3.3	-5.9	1	+	-0.36
N#Cc1ccc(C(=O)OCC(=O)Nc2ccc(S(N)(=O)=O)cc2)cc1	/	/	-11.5	/	/	-0.41
Cc1nc2ccccc2nc1N/N=C/c1ccc(O)cc1	/	/	-13.2	/	/	-0.61
CCOc1cc(N2CCOCC2)c(OCC)cc1NC(=O)C(C)C	/	/	-6.3	/	/	0.45
Cc1cc(C)c2cc3c(N)c(C(=O)N4CCOCC4)sc3nc2c1	-6.9	-0.1	/	1	i	0.1
CCOc1ccc(C(=O)NCc2ccccc2)cc1Br	-11.4	1.1	3.0	1	i	/
O=C(NC1CCCCC1)c1c2c(nc3ccccc13)CCC2	-0.4	2.7	4.3	1	i	0.16
COc1ccccc1NC(=O)/C(C#N)=C/c1cc([N+](=O)[O-])ccc1N1CCCC1	13.6	10.1	-51.5	0.9	i	-0.09
COc1ccccc1CN(C(=O)CCl)C(C(=O)NC1CCCCC1)c1ccncc1 (stereo unspecified)	-8.4	-2.5	43.1*	1	i	0.04
C/C=C/C(=O)N1c2ccc(C)cc2C(C)=CC1(C)C	/	/	-8.7	/	/	-0.32
Cc1nc(SCC(=O)Nc2ccc3c(c2)OCCO3)c2oc3ccccc3c2n1	-9.9	-4.7	14.3	1	i	/
C#CCOCCOCCOCCNc1nc(N2CCN(C(=O)[C@H](CCCCN)n3cc(C(N)COC(=O)C(F)(F)F)nn3)CC2)nc(N2CCN(C(=O)[C@H](CCCCN)n3cc(C(N)CC(C)C)nn3)CC2)n1 (stereo partly specified)	/	/	33.8*	/	/	/
Oc1c(C=C2N=c3ccccc3=N2)sc(=S)n1-c1ccccc1	-112.5	5.2	-56.0	0.9	i	-0.2
Cn1nc(CC(=O)Nc2ccc(N3CCN(C(=O)OC(C)(C)C)CC3)cc2)c2ccccc2c1=O	-82.1	0.2	30.9*	1	i	-1.32
CCOC(=O)c1cc2oc(C(c3nnnn3C3CCCCC3)N3CCOCC3)cc2[nH]1 (stereo unspecified)	-2.9	-3.0	-9.8	1	+	/
NC(=O)NNc1ncc(C(F)(F)F)cc1Cl	-16.1	-1.4	2.2	1	i	-0.3
COc1cc(Cc2ccc(N)c(OC)c2)ccc1N	-4.5	2.0	-4.1	1	i	0.43
COC(=O)N[C@H](CC(C)=O)c1ccccc1	-5.7	0.0	-1.1	1	i	0.79
CC(C)c1ccc2c(c1)[C@H]1OCC[C@H]1[C@@H](c1cccs1)N2	-7.9	-7.7	1.6	1.1	+	-0.37
O=C(Cn1cncc1-c1ccc([N+](=O)[O-])cc1)Nc1cccc2ccccc12	-4.5	2.9	38.4*	1	i	-0.22
Cc1ccc(-n2c(C)cc(/C=c3/sc4nc5ccccc5n4c3=O)c2C)cc1	-3.6	0.0	-51.2	1	i	0.05

High-throughput results deposited in PubChem BioAssay by several laboratories.
